The structures appear in SMILES notation. Some results are limits rather than exact numbers.

Sequence of Coagulation factor X (P00742 41-179 limits assumed): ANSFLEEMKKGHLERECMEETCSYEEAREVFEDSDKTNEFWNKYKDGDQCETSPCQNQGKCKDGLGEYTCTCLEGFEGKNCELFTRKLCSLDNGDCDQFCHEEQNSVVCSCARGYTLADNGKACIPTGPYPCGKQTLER
Sequence of Coagulation factor X (P00742 235-488 limits assumed): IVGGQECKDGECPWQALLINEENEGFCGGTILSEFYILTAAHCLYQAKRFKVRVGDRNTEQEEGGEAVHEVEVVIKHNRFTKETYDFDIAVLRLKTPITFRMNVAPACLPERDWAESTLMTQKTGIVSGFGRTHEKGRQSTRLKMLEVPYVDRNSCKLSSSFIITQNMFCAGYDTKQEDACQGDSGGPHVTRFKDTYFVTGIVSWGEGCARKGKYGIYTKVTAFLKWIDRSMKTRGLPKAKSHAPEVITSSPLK

One test is filed under the species Homo sapiens. The test is described as follows: Selectivity for human factor 10a over human thrombin.
On to `CS(=O)(=O)N(Cc1ccc2ccc(C(=N)N)cc2c1)C1CCN(S(=O)(=O)c2cccc(F)c2)CC1`, for which the Selectivity ratio was over 7000.

With `COc1ccc(OC)c(S(=O)(=O)N2CCC(N(Cc3ccc4ccc(C(=N)N)cc4c3)S(C)(=O)=O)CC2)c1`, the Selectivity ratio is over 7000.

As to `CS(=O)(=O)N(Cc1ccc2ccc(C(=N)N)cc2c1)C1CCN(S(=O)(=O)c2ccccc2Cl)CC1`, the Selectivity ratio was over 7000.

With `CS(=O)(=O)N1CCC(N(Cc2ccc3ccc(C(=N)N)cc3c2)S(C)(=O)=O)CC1`, the Selectivity ratio is over 7000.

As for `CS(=O)(=O)N(Cc1ccc2ccc(C(=N)N)cc2c1)C1CCNCC1`, the Selectivity ratio is over 7000.

For `COc1ccc(OC)c(S(=O)(=O)N2CCC(N(Cc3ccc4ccc(C(=N)N)cc4c3)S(=O)(=O)CC(=O)O)CC2)c1`, the Selectivity ratio was over 7000.

Regarding `Cc1ccc(S(=O)(=O)N2CCC(N(Cc3ccc4ccc(C(=N)N)cc4c3)S(C)(=O)=O)CC2)cc1`, the Selectivity ratio is over 7000.

For the molecule `COc1ccc(Cl)cc1S(=O)(=O)N1CCC(N(Cc2ccc3ccc(C(=N)N)cc3c2)S(C)(=O)=O)CC1`, the Selectivity ratio is over 7000.

For the next test, the species on record is Homo sapiens. The test is described as follows: Selectivity for human factor 10a over human trypsin.
`CS(=O)(=O)N(Cc1ccc2ccc(C(=N)N)cc2c1)C1CCN(S(=O)(=O)c2cccc(F)c2)CC1`: the Selectivity ratio was over 100.

For `COc1ccc(OC)c(S(=O)(=O)N2CCC(N(Cc3ccc4ccc(C(=N)N)cc4c3)S(C)(=O)=O)CC2)c1`, the Selectivity ratio was over 100.

Turning to `CS(=O)(=O)N(Cc1ccc2ccc(C(=N)N)cc2c1)C1CCN(S(=O)(=O)c2ccccc2Cl)CC1`, the Selectivity ratio was over 100.

As to `CS(=O)(=O)N1CCC(N(Cc2ccc3ccc(C(=N)N)cc3c2)S(C)(=O)=O)CC1`, the Selectivity ratio was over 100.

Take `CS(=O)(=O)N(Cc1ccc2ccc(C(=N)N)cc2c1)C1CCNCC1`: the Selectivity ratio is over 100.

Consider `COc1ccc(OC)c(S(=O)(=O)N2CCC(N(Cc3ccc4ccc(C(=N)N)cc4c3)S(=O)(=O)CC(=O)O)CC2)c1`, for which the Selectivity ratio was over 100.

`Cc1ccc(S(=O)(=O)N2CCC(N(Cc3ccc4ccc(C(=N)N)cc4c3)S(C)(=O)=O)CC2)cc1`: the Selectivity ratio was over 100.

Take `COc1ccc(Cl)cc1S(=O)(=O)N1CCC(N(Cc2ccc3ccc(C(=N)N)cc3c2)S(C)(=O)=O)CC1`: the Selectivity ratio was over 100.

A further test concerns Plasma. The test is described as follows: Anticoagulant activity in mouse plasma assessed as concentration required to double prothrombin time. In kind it is functional. The method, boiled down:
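Pooled citrated mouse plasma was incubated with diluted compound for 1 min at 37 °C. Brain thromboplastin PT reagent was then added to start clotting, and clot time was read on a coagulometer. The concentration doubling clotting time (CT₂) was estimated from each individual dose–response curve.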
On to `COc1ccc(OC)c(S(=O)(=O)N2CCC(N(Cc3ccc4ccc(C(=N)N)cc4c3)S(=O)(=O)CC(=O)O)CC2)c1`, for which the Activity stood at 1.7 µM.

Another test deals with Prothrombin (Homo sapiens, UniProt P00734). The test is described as follows: Inhibition of human thrombin.
The IC50 is the concentration needed to halve the response being measured. `COc1ccc(OC)c(S(=O)(=O)N2CCC(N(Cc3ccc4ccc(C(=N)N)cc4c3)S(C)(=O)=O)CC2)c1` had an IC50 of over 100000 nM.

Molecule `COc1ccc(OC)c(S(=O)(=O)N2CCC(N(Cc3ccc4ccc(C(=N)N)cc4c3)S(=O)(=O)CC(=O)O)CC2)c1` showed an IC50 of over 100000 nM.

Another test concerns the target Coagulation factor X (Homo sapiens, UniProt P00742). The test is described as follows: Inhibition of human factor 10a.
Molecule `CS(=O)(=O)N(Cc1ccc2ccc(C(=N)N)cc2c1)C1CCN(S(=O)(=O)c2ccc(Cl)cc2)CC1` registered a concentration for half-maximal inhibition (IC50) of 1600 nM.

With `CS(=O)(=O)N(Cc1ccc2ccc(C(=N)N)cc2c1)C1CCN(c2ccncc2)CC1`, the IC50 came to 90 nM.

The molecule `CS(=O)(=O)N(Cc1ccc2ccc(C(=N)N)cc2c1)C1CCN(S(=O)(=O)c2cc(Cl)sc2Cl)CC1` had an IC50 of 100 nM.

Molecule `CS(=O)(=O)N(Cc1ccc2ccc(C(=N)N)cc2c1)C1CCN(S(=O)(=O)c2cccc(C#N)c2)CC1` returned an IC50 of 170 nM.

As to `CS(=O)(=O)N(Cc1ccc2ccc(C(=N)N)cc2c1)C1CCN(S(=O)(=O)c2cccc(-c3ccccc3)c2)CC1`, the IC50 was 200 nM.

Turning to `CS(=O)(=O)N(Cc1ccc2ccc(C(=N)N)cc2c1)C1CCN(S(=O)(=O)c2cccc(F)c2)CC1`, the IC50 is 800 nM.

As for `CS(=O)(=O)N(Cc1ccc2ccc(C(=N)N)cc2c1)C1CCN(S(=O)(=O)c2ccccc2)CC1`, the midpoint of inhibition, the IC50, lay at 850 nM.

`COc1ccc(OC)c(S(=O)(=O)N2CCC(N(Cc3ccc4ccc(C(=N)N)cc4c3)S(C)(=O)=O)CC2)c1` gave an IC50 of 11 nM.

The molecule `CS(=O)(=O)N(Cc1ccc2ccc(C(=N)N)cc2c1)C1CCN(S(=O)(=O)c2ccccc2Cl)CC1` registered an IC50 of 350 nM.

The molecule `COc1ccc(OC)c(S(=O)(=O)N2CCC(N(C)Cc3ccc4ccc(C(=N)N)cc4c3)CC2)c1` registered an IC50 of 590 nM.

Turning to `CS(=O)(=O)N1CCC(N(Cc2ccc3ccc(C(=N)N)cc3c2)S(C)(=O)=O)CC1`, the IC50 was over 100000 nM.

`CS(=O)(=O)N(Cc1ccc2ccc(C(=N)N)cc2c1)C1CCN(S(=O)(=O)c2cccc(Cl)c2)CC1` yielded an IC50 of 49 nM.

The molecule `CS(=O)(=O)N(Cc1ccc2ccc(C(=N)N)cc2c1)C1CCNCC1` gave an IC50 of over 100000 nM.

With `COc1ccc(OC)c(S(=O)(=O)N2CCC(N(Cc3ccc4ccc(C(=N)N)cc4c3)S(=O)(=O)CC(=O)O)CC2)c1`, it took 13 nM to reach half-maximal inhibition (IC50).

The molecule `CS(=O)(=O)N(Cc1ccc2ccc(C(=N)N)cc2c1)C1CCN(S(=O)(=O)c2cc(Cl)ccc2Cl)CC1` returned an IC50 of 65 nM.

`Cc1ccc(S(=O)(=O)N2CCC(N(Cc3ccc4ccc(C(=N)N)cc4c3)S(C)(=O)=O)CC2)cc1`: the 50% inhibitory concentration (IC50) was over 100000 nM.

As for `COc1ccc(Cl)cc1S(=O)(=O)N1CCC(N(Cc2ccc3ccc(C(=N)N)cc3c2)S(C)(=O)=O)CC1`, the IC50 came to 39 nM.

For `Cc1cccc(S(=O)(=O)N2CCC(N(Cc3ccc4ccc(C(=N)N)cc4c3)S(C)(=O)=O)CC2)c1`, the half-inhibitory concentration (IC50) was found to be 250 nM.

A further test has as its target Trypsin (Homo sapiens, UniProt P07477+P07478+P35030). Put plainly: Inhibition of human trypsin. In kind it is protein assay.
Turning to `COc1ccc(OC)c(S(=O)(=O)N2CCC(N(Cc3ccc4ccc(C(=N)N)cc4c3)S(C)(=O)=O)CC2)c1`, the IC50 turned out to be 1100 nM.

`COc1ccc(OC)c(S(=O)(=O)N2CCC(N(Cc3ccc4ccc(C(=N)N)cc4c3)S(=O)(=O)CC(=O)O)CC2)c1` returned an IC50 of 2700 nM.

A further test has as its system Plasma. Put plainly: Anticoagulant activity in human plasma assessed as concentration required to double prothrombin time. In kind it is functional.
For the molecule `COc1ccc(OC)c(S(=O)(=O)N2CCC(N(Cc3ccc4ccc(C(=N)N)cc4c3)S(=O)(=O)CC(=O)O)CC2)c1`, the Activity was 0.55 µM.

These data come from ChEMBL document CHEMBL1147967, “Prodrug-based design, synthesis, and biological evaluation of N-benzenesulfonylpiperidine derivatives as novel, orally active factor Xa inhibitors” (Bioorg Med Chem, 2007).
